Data taken from ChEMBL document CHEMBL1782044, “Aspartic vinyl sulfones: inhibitors of a caspase-3-dependent pathway” (Eur J Med Chem, 2011).
The source made the active and inactive calls. The rule behind the calls is not given here.

Columns and labels:
Caspase-3 (Homo sapiens) = biological target: T1, Caspase-3 (Homo sapiens) (UniProt P42574); experiment: Inhibition of human recombinant caspase-3 assessed as fluorescent 7-amido-4-methylcoumarin release using Ac-DEVD-AMC as peptide substrate at <200 uM by fluorometric assay
T1 sequence (whole entry): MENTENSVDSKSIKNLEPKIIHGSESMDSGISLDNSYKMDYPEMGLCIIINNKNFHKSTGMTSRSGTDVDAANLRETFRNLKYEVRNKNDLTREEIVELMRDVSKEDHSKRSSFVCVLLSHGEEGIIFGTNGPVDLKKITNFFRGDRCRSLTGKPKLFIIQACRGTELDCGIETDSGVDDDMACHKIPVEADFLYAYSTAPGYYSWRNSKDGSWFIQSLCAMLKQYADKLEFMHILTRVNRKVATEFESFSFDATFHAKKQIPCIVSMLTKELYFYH
Summary of the method: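 Recombinant human caspase-3 (stock 10 U/ml in assay buffer) mixed with inhibitor at various concentrations. Reaction started with AMC substrate at 200 (final). Buffer was 20 mM HEPES, 2 mM EDTA, 0.1% CHAPS, 5 mM DTT, pH 7.4. AMC release followed continuously at 37 °C by fluorescence, excitation 360 nm and emission 460 nm. IC50 determined.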

Saccharomyces cerevisiae [1] = experiment: Growth stimulation in Saccharomyces cerevisiae CG379 transformed with empty vector at 5 to 100 uM after 2 days; assay type: organism-based; details: in vivo, 48 h
Saccharomyces cerevisiae [2] = experiment: Growth stimulation in Saccharomyces cerevisiae CG379 transformed with empty vector at 5 to 50 uM after 2 days; assay type: organism-based; details: in vivo, 48 h

Row | inhibition (Caspase-3 (Homo sapiens)) | Activity (Saccharomyces cerevisiae [1]) [%] | SMILES | other results
1 | inactive | – | CC(C)[C@H](NC(=O)OCC1c2ccccc2-c2ccccc21)C(=O)N[C@H](C(=O)N[C@H](/C=C/S(=O)(=O)c1ccccc1)CC(=O)O)C(C)C | –
2 | inactive | – | C[C@H](NC(=O)OCc1ccccc1)C(=O)N[C@H](/C=C/S(C)(=O)=O)CC(=O)O | –
3 | – | -3.3 | CC[C@H](C)[C@H](NC(=O)OCc1ccccc1)C(=O)N[C@H](/C=C/S(C)(=O)=O)CC(=O)O | –
4 | – | 1.3 | CC(C)[C@H](NC(=O)OCC1c2ccccc2-c2ccccc21)C(=O)N[C@H](/C=C/S(=O)(=O)c1ccccc1)CC(=O)O | –
5 | inactive | – | CC[C@H](C)[C@H](NC(=O)OCC1c2ccccc2-c2ccccc21)C(=O)N[C@H](/C=C/S(=O)(=O)c1ccccc1)CC(=O)O | –
6 | inactive | – | C[C@H](NC(=O)OCC1c2ccccc2-c2ccccc21)C(=O)N[C@H](/C=C/S(=O)(=O)c1ccccc1)CC(=O)O | –
7 | – | – | CC(=O)N[C@@H](CC(=O)O)C(=O)N[C@@H](CCC(=O)O)C(=O)N[C@H](C(=O)N[C@@H](CC(=O)O)C(=O)CCl)C(C)C | Activity (Saccharomyces cerevisiae [2]): 1.7%
8 | – | -1 | CC(C)[C@H](NC(=O)OCc1ccccc1)C(=O)N[C@H](/C=C/S(C)(=O)=O)CC(=O)O | –
9 | inactive | – | CC(C)[C@H](NC(=O)OCC1c2ccccc2-c2ccccc21)C(=O)N[C@H](C(=O)N[C@H](/C=C/S(C)(=O)=O)CC(=O)O)C(C)C | –
10 | inactive | – | C[C@H](NC(=O)OCC1c2ccccc2-c2ccccc21)C(=O)N[C@H](/C=C/S(C)(=O)=O)CC(=O)O | –
11 | inactive | – | CC[C@H](C)[C@H](NC(=O)OCC1c2ccccc2-c2ccccc21)C(=O)N[C@H](/C=C/S(C)(=O)=O)CC(=O)O | –
12 | – | 1.9 | CC[C@H](C)[C@H](NC(=O)OCc1ccccc1)C(=O)N[C@H](/C=C/S(=O)(=O)c1ccccc1)CC(=O)O | –
13 | – | -7 | CC(C)[C@H](NC(=O)OCC1c2ccccc2-c2ccccc21)C(=O)N[C@H](/C=C/S(C)(=O)=O)CC(=O)O | –
14 | inactive | – | C[C@H](NC(=O)OCc1ccccc1)C(=O)N[C@H](/C=C/S(=O)(=O)c1ccccc1)CC(=O)O | –
15 | – | 2.8 | O=C(O)C[C@@H](/C=C/S(=O)(=O)c1ccccc1)NC(=O)OCC1c2ccccc2-c2ccccc21 | –
16 | – | 1.7 | CS(=O)(=O)/C=C/[C@H](CC(=O)O)NC(=O)OCC1c2ccccc2-c2ccccc21 | –
